# ChEMBL document CHEMBL2424623, “Enantioselective binding of chiral 1,14-dimethyl[5]helicene-spermine ligands with B- and Z-DNA” (Bioorg Med Chem, 2013)
# Values joined by “and” are separate entries in the source; they are usually repeats but may differ in a detail not shown here. Equal values may be shown once. Active and inactive are the calls of the source. The rule behind the calls is not given here.
# Columns and labels:
# [1] = Binding affinity to d(CGCm8GCG)2 DNA (unknown origin) assessed as change in UV-melting temperature at 5 uM
# How it was run: (§1)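 UV melting used 5 µM B- or Z-DNA in 5 mM Na cacodylate, 100 mM NaCl, pH 7.0, with or without 5 µM ligand. Temperature was ramped at 1 °C/min between 10 and 60 °C.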
# [2] = Dissociation rate to 5'-biotin-conjugated d(TTTTCGCm8GCG-TTTT-CGCm8GCG) DNA (unknown origin) measured for 150 seconds by SPR analysis
# [3] = Binding affinity to d(CGCGCG)2 DNA (unknown origin) assessed as association constant at 2:1 DNA to compound ratio by ITC analysis
# How it was run: (§2)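 Isothermal titration calorimetry at 25.0 °C. Ligand at 1 mM, dissolved in the final ODN dialysate, was titrated into 10.0 µM duplex d(CGCGCG)2 or d(CGCm8GCG)2 in 5 mM Na cacodylate, 100 mM NaCl, pH 7.0. The first 2 µL injection was followed by 10 µL injections, and the first injection was discarded. Samples were degassed. Stoichiometry is ligand per duplex.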
# [4] = Selectivity ratio of Ka for d(CGCm8GCG)2 DNA (unknown origin) to Ka for d(CGCGCG)2 DNA (unknown origin); how it was run: as §2
# [5] = Binding affinity to d(CGCGCG)2 DNA (unknown origin) assessed as association constant at 2.0 compound to DNA molar ratio by ITC analysis; how it was run: as §2
# [6] = Binding affinity to d(CGCm8GCG)2 DNA (unknown origin) assessed as association constant at 1.8 compound to DNA molar ratio by ITC analysis; how it was run: as §2
# [7] = Selectivity ratio of Ka for 5'-biotin-conjugated d(TTTTCGCGCG-TTTT-CGCGCG) DNA (unknown origin) to Ka for 5'-biotin-conjugated d(TTTTCGCm8GCG-TTTT-CGCm8GCG) DNA (unknown origin)
# [8] = Binding affinity to d(CGCGCG)2 DNA (unknown origin) assessed as association constant at 4.0 compound to DNA molar ratio by ITC analysis; how it was run: as §2
# [9] = Selectivity ratio of Ka for 5'-biotin-conjugated d(TTTTCGCm8GCG-TTTT-CGCm8GCG) DNA (unknown origin) to Ka for 5'-biotin-conjugated d(TTTTCGCGCG-TTTT-CGCGCG) DNA (unknown origin)
# [10] = Dissociation rate to 5'-biotin-conjugated d(TTTTCGCGCG-TTTT-CGCGCG) DNA (unknown origin) measured for 150 seconds by SPR analysis
# [11] = Induction of d(CGCGCG)2 DNA (unknown origin) to d(CGCm8GCG)2 DNA transition up to 160 uM by CD spectra analysis in presence of low concentration of NaCl
# How it was run: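 CD at 20 °C in a 2 mm cell. 20 µM d(CGCGCG)2 in 5 mM Na cacodylate, 100 mM NaCl, pH 7.0, was titrated with ligand stock from 0 to 160 µM. Spectra were blank-corrected and averaged over four scans.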
# [12] = Selectivity ratio of Ka for d(CGCGCG)2 DNA (unknown origin) to Ka for d(CGCm8GCG)2 DNA (unknown origin); how it was run: as §2
# [13] = Binding affinity to d(CGCm8GCG)2 DNA (unknown origin) assessed as association constant at 1.7 compound to DNA molar ratio by ITC analysis; how it was run: as §2
# [14] = Binding affinity to d(CGCGCG)2 DNA (unknown origin) assessed as change in UV-melting temperature at 5 uM; how it was run: as §1
# [15] = Binding affinity to d(CGCGCG)2 DNA (unknown origin) assessed as association constant at 3.5 compound to DNA molar ratio by ITC analysis; how it was run: as §2
# [16] = Binding affinity to d(CGCm8GCG)2 DNA (unknown origin) assessed as association constant at 4.1 compound to DNA molar ratio by ITC analysis; how it was run: as §2
ΔTm [1],koff [2],Ka [3] [×10⁸ /M],Selectivity ratio [4],Ka [5] [×10⁷ /M],Ka [6] [×10⁷ /M],Selectivity ratio [7],Ka [8] [×10⁷ /M],Selectivity ratio [9],koff [10],Activity [11],Selectivity ratio [12],Ka [13] [×10⁷ /M],ΔTm [14] [°C],Ka [15] [×10⁷ /M],Ka [16] [×10⁷ /M],Compound
7.5 °C and 3.3 °C,5.48 ×10⁻³ /s and 6.68 ×10⁻³ /s,3.7,2,36.7,0.17,7,0.083,2,3.7 ×10⁻³ /s and 8.59 ×10⁻³ /s,Active,50,0.67,–,–,–,Cc1cccc2ccc3c4c(c5ccc6cccc(C)c6c5c3c12)C(=O)N(CCCNCCCCNCCCN)C4=O
18 °C,6.66 ×10⁻³ /s,–,–,–,–,–,–,–,7.49 ×10⁻³ /s,–,–,–,16,0.62,0.31,NCCCNCCCCNCCCN1C(=O)C(c2ccc3ccccc3c2)=C(c2ccc3ccccc3c2)C1=O
